The values that follow come from ChEMBL document CHEMBL1135605, “Preparation and characterization of platinum(II) and (IV) complexes of 1,3-diaminepropane and 1,4-diaminebutane: circumvention of cisplatin resistance and DNA interstrand cross-link formation in CH1cisR ovarian tumor cells” (J Med Chem, 2002).

Test [1] has as its system A2780. Description: Compound was evaluated against human Ovarian carcinoma cell line A2780cisR. It is filed as functional, cell-based. An outline of the steps:
(§1)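 MTT cell survival assay. Compounds dissolved in 10 mM NaClO4 in distilled water, with 1 mg/mL stocks freshly prepared. Final concentrations 0–200 μM added to the cultures. Survival read 24 h later by absorbance at 520 nm. IC50 (concentration giving 50% cell killing) taken from % survival vs concentration curves. Run in quadruplicate.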

Test [2] concerns A2780. Description: Compound was evaluated against human Ovarian carcinoma cell line A2780. It is filed as functional, cell-based. A digest of the protocol: as §1
Test [3] has as its system CH1. Description: Compound was evaluated against human Ovarian carcinoma cell line CH1. It is filed as functional, cell-based. A digest of the protocol:
as §1

Test [4] concerns PAM212. Description: Compound was evaluated against normal Pam 212 cell line. It is filed as functional, cell-based, Mus musculus. An outline of the steps: as §1
Test [5] concerns PAM212. Description: Compound was evaluated against transformed murine keratinocytes Pam 212-ras cell line. It is filed as functional, cell-based, Mus musculus. An outline of the steps:
as §1

The subject of test [6] is CH1. Description: Compound was evaluated against human Ovarian carcinoma cell line CH1cisR. It is filed as functional, cell-based. A digest of the protocol: as §1

In general, IC50 refers to the midpoint of a concentration-inhibition curve. Read a high IC50 as weaker potency.

As to “Cis-[Pt(1,3-diaminepropane)2(O-Maleate)2]”, the IC50 in test [1], in test [2], in test [3], in test [4], in test [5] and in test [6] was more than 200 µM each time.

For the substance “Cis-[Pt(1,3-diaminebutane)2(OH)2] 1,1-cyclobutanedicarboxylate”, the IC50 in test [1], in test [2], in test [3], in test [4], in test [5] and in test [6] was more than 200 µM throughout.

Take “Cis-[Pt(1,3-diaminebutane) 1,1-cyclobutanedicarboxylate]”: the IC50 is 0.74 µM in test [1]; 0.32 µM in test [2]; 3.3 µM in test [3]; 100 µM in test [4]; 42 µM in test [5]; 6 µM in test [6].

As for “Cis-[Pt(1,3-diaminebutane)2(O-Succinate)2]”, the IC50 in test [1], in test [2], in test [3], in test [4], in test [5] and in test [6] was more than 200 µM in each case.

For the substance “Cis-[Pt(1,3-diaminepropane)2] 1,1-cyclobutanedicarboxylate”, the IC50 in test [1], in test [2], in test [3], in test [4], in test [5] and in test [6] was more than 200 µM in each case.

Regarding “Cis-[Pt(1,3-diaminepropane) 1,1-cyclobutanedicarboxylate]”, the IC50 in test [1] worked out at 1 µM; in test [2] it was 0.3 µM; in test [3], 4.5 µM; in test [4], 85 µM; in test [5], 64 µM; in test [6], 8 µM.

Turning to “Cis-[Pt(1,3-diaminepropane)2(OH)2] 1,1-cyclobutanedicarboxylate”, the IC50 in test [1], in test [2], in test [3], in test [4], in test [5] and in test [6] was more than 200 µM throughout.

With CARBOPLATIN, the IC50 in test [1] is 178 µM; in test [2], 18 µM; in test [3] it was 52 µM; in test [4] it was more than 200 µM; in test [5], more than 200 µM; in test [6], 185 µM.

With “Cis-[Pt(1,3-diaminepropane)2(O-Glutarate)2]”, the IC50 in test [1], in test [2], in test [3], in test [4], in test [5] and in test [6] was more than 200 µM each time.

As to CISPLATIN, the IC50 in test [1] was determined as 36 µM; in test [2], 2 µM; in test [3], 6 µM; in test [4], 44 µM; in test [5], 72 µM; in test [6], 25 µM.

Consider “Cis-[Pt(1,3-diaminebutane)2] 1,1-cyclobutanedicarboxylate”, for which the IC50 in test [1], in test [2], in test [3], in test [4], in test [5] and in test [6] was more than 200 µM in each case.

With “Cis-[Pt(1,3-diaminepropane)2(O-Succinate)2]”, the IC50 in test [1], in test [2], in test [3], in test [4], in test [5] and in test [6] was more than 200 µM throughout.
